In the library only some 1.4% were active in any assay of this set; here they are far more common.
CAL PDZ FP-1 = untagged CAL PDZ binding inhibitors, primary screen, biochemical, fluorescence polarization, HTS; purified CAL PDZ, TMR-peptide fluorescence polarization, 1 h; inhibition, % at 24.9 µM; actives 0.92% (n = 300,000); AID 602252, 2012;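 active means mean inhibition of at least 30% with at least half of replicates also reaching 30%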
DYRK1A inh = rat Dyrk1A kinase inhibitors, primary screen, biochemical, single point, plate reader; actives 0.43% (n = 310,000); AID 504441, 2011; inhibition, % at 12.5 µM; ADP-Glo luminescence, NFATc1 peptide; Dual specificity tyrosine-phosphorylation-regulated kinase 1A (Rattus norvegicus), Q63470; in the data active means inhibition above about 50%
CDK5 inh = inhibitors of human CDK5/p35 kinase, primary screen, biochemical, single concentration; Cyclin-dependent kinase 5 (Homo sapiens) + Cyclin-dependent kinase 5 activator 1 (Homo …; Recombinant CDK5/p35, ADP-Glo luminescence, 60 min; inhibition, % at 10 µM; actives 0.01% (n = 330,000);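 active means highest replicate inhibition of at least 50% and at least 75% of replicates reaching 50%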
Target sequence (Q00535 whole entry, looked up): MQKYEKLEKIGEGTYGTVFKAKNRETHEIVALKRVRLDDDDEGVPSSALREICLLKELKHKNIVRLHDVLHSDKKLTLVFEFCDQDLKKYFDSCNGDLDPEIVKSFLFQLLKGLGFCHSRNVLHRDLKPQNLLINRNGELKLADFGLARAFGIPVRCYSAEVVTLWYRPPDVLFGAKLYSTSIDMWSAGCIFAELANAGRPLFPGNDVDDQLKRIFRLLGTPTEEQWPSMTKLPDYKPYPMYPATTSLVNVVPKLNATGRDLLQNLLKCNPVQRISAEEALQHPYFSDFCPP
Target sequence (Q15078 whole entry, looked up): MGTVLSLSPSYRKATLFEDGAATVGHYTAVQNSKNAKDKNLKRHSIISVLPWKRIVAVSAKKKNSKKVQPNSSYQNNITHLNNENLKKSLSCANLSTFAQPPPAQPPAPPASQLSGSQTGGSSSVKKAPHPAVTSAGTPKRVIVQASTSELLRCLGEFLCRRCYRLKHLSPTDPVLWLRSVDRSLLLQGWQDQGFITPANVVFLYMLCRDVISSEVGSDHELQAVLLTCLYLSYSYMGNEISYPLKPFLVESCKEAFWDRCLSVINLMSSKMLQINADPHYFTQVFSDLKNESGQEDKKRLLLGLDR
Tb MetRS inh = T. brucei MetRS inhibitors, primary screen, biochemical, luminescence; methionyl-tRNA synthetase (Trypanosoma brucei brucei); purified T. brucei MetRS, ATP depletion, Kinase-Glo luminescence; inhibition, % at 11.9 µM; actives 0.4% (n = 360,000); AID 624268, 2012;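 active means inhibition above a per-plate cutoff of the control wells' mean inhibition plus 3 SD, cut at about 5.5% in these data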
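System: purified T. brucei MetRS enzyme / Detection: Kinase-Glo luciferase luminescence reporting remaining unconsumed ATP / Medium: HEPES buffer with MgCl2, KCl, DTT, spermine, BSA, pyrophosphatase / Replication: singlicate, one well per compound / Evaluation: percent inhibition relative to median high and low control wells / Schedule: 2 h aminoacylation at 25 °C after 15 min preincubation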
CAL PDZ FP-2 = CAL PDZ peptide-binding inhibitors, primary screen, biochemical, fluorescence polarization, Cer-tagged CAL PDZ, HTS; Golgi-associated PDZ and coiled-coil motif-containing protein (Homo sapiens), Q9HD26; purified CAL PDZ, TMR-peptide fluorescence polarization, 1 h; inhibition, % at 20 µM; actives 0.02% (n = 330,000); AID 504414, 2011;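 active means highest replicate inhibition of at least 40%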
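System: tagged CAL PDZ domain. Schedule: 1 h room-temperature incubation prior to read. Signal: fluorescence polarization (mP). Measure: percent inhibition from loss of millipolarization.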
PvdQ inh = P. aeruginosa PvdQ acylase inhibitors, primary screen, biochemical, fluorescence, plate reader and imaging, single point | PvdQ acylase [Pseudomonas aeruginosa LESB58] | purified PvdQ acylase | inhibition, % at 10 µM | actives 0.063% (n = 340,000) | AID 488965, 2010; in the data active means inhibition above about 30%, passing the limit was not always enough
TbMetRS confirm = T. brucei MetRS inhibitors, confirmation, biochemical, luminescence. inhibition, % at 11.9 µM. shares compounds with Tb MetRS inh. T. brucei MetRS enzyme, luminescence (ATP depletion). actives 93% (n = 1,400); in the data active means inhibition above about 7%
Jurkat tox = Jurkat T cell cytotoxicity, cytotoxicity control for T. brucei MetRS inhibitor project, luminescence, high throughput. inhibition, % at 8.3 µM. actives 12% (n = 1,400). shares compounds with Tb MetRS inh. Jurkat cells viability, ATP luminescence; in the data active means inhibition above about 15%
TbMetRS FP orth = T. brucei MetRS inhibitors, orthogonal assay for T. brucei MetRS inhibitor project, biochemical, fluorescence polarization; shares compounds with Tb MetRS inh; purified T. brucei MetRS; inhibition, % at 11.9 µM; actives 44% (n = 1,400); in the data active means inhibition above about 17%
Large screens that a line does not name were inactive (follow-up assays come after a bar, where shown).

O=C(NCCCN1CCCC1=O)C(=O)NCC1OCCCN1S(=O)(=O)c1ccccc1 (stereo unspecified)	none (no result: CAL PDZ FP-1, DYRK1A inh, CDK5 inh, CAL PDZ FP-2, PvdQ inh)
O=C(c1ccccc1)c1ccccc1C(=O)c1ccccc1	none (no result: CAL PDZ FP-2)
Oc1ccc(Cl)cc1N=Nc1ccccc1	none
O=C(NCCc1ccc(Cl)cc1)Nc1ccc(Cl)cc1	Tb MetRS inh 71 (no result: CAL PDZ FP-1) | TbMetRS confirm 69 | Jurkat tox inactive | TbMetRS FP orth 55
O=C(NCc1ccccc1Cl)c1ccc2sc([C@H]3C[C@H](O)[C@@H](CO)O3)nc2c1	none (no result: CAL PDZ FP-1, DYRK1A inh, CDK5 inh, CAL PDZ FP-2, PvdQ inh)
O=C(C(=O)N1CCN(Cc2ccc3c(c2)OCO3)CC1)c1c[nH]c2ccccc12	Tb MetRS inh 9.6 | TbMetRS confirm 25 | Jurkat tox inactive | TbMetRS FP orth inactive
CN1C=CC=C/C1=C1\SC(=S)N(c2ccccc2)C1=O	none
CN(Cc1ccccc1)C(=O)[C@@H]1CCCN1C(=O)[C@@H]1CCCN1C(=O)c1cccc(Cl)c1	none (no result: CAL PDZ FP-1, DYRK1A inh, CDK5 inh, CAL PDZ FP-2, PvdQ inh)
COc1ccc(Cc2c(-c3ccccc3)nc3c4ccccc4ccn23)c(C)c1	none (no result: CAL PDZ FP-1, DYRK1A inh, CDK5 inh, CAL PDZ FP-2, PvdQ inh)
C/C(CC(=O)Nc1cccc(Br)c1)=N\NC(=O)c1ccc(O)cc1O	Tb MetRS inh 27 | TbMetRS confirm 98 | Jurkat tox inactive | TbMetRS FP orth 80
Cc1ccccc1Nc1nc(N)nc(COC(=O)C2CCCCC2)n1	none
COc1ccc(Cl)cc1S(=O)(=O)N1CCN(C(=O)c2ccco2)CC1	none
COC(=O)c1cc(=O)nc(NNC(C)=O)s1	none (no result: CAL PDZ FP-1, DYRK1A inh, CDK5 inh, CAL PDZ FP-2, PvdQ inh)
COc1ccc(OC)c(NC(=O)CSc2ccc3ccccc3c2)c1	none
COc1ccc(OC)c(-c2csc(N(Cc3ccco3)C(=O)c3cccs3)n2)c1	none
CC1CN(C(=S)Nc2ccccc2)CC(C)O1 (stereo unspecified)	none (no result: DYRK1A inh)
NS(=O)(=O)c1ccc(CNC(=S)NCc2ccc(Cl)cc2)cc1	none
COc1ccc(Cc2c(-c3ccc(C)cc3)nc3ccc(Cl)cn23)c(C)c1	none (no result: CAL PDZ FP-1, DYRK1A inh, CDK5 inh, CAL PDZ FP-2, PvdQ inh)
Cc1cc2c(c(=O)n1Cc1ccccn1)C(c1ccc3c(c1)OCO3)C(C#N)=C(N)O2 (stereo unspecified)	Tb MetRS inh 14 | TbMetRS confirm inactive | Jurkat tox inactive | TbMetRS FP orth inactive
COc1cccc(C2CC(c3ccc(Cl)cc3Cl)Nc3nc(N)nn32)c1 (stereo unspecified)	Tb MetRS inh 8.3 (no result: DYRK1A inh) | TbMetRS confirm 13 | Jurkat tox inactive | TbMetRS FP orth inactive
NS(=O)(=O)c1ccc(CCNC(=O)Nc2ccc(Cl)c(Cl)c2)cc1	Tb MetRS inh 15 (no result: CAL PDZ FP-1) | TbMetRS confirm 23 | Jurkat tox 18 | TbMetRS FP orth 19
Clc1ccc(CN=C2Nc3ccccc3CS2)cc1	Tb MetRS inh 12 | TbMetRS confirm 25 | Jurkat tox inactive | TbMetRS FP orth inactive
Cc1ccc2c(c1)c1ncnc(N3CCN(c4ccccc4)CC3)c1n2C	none
Cc1nn2c(-c3ccc(F)cc3)ccnc2c1Br	none
O=C1CC(SCc2nc3ccccc3[nH]2)C(=O)N1c1ccc(Cl)cc1 (stereo unspecified)	Tb MetRS inh 5.7 | TbMetRS confirm 5.7 | Jurkat tox inactive | TbMetRS FP orth inactive
O=[N+]([O-])c1ccc(COc2cccnc2)cc1	none (no result: DYRK1A inh)
Cc1ccc(S(=O)(=O)NNC(=O)Nc2ccc(Cl)c(Cl)c2)cc1	Tb MetRS inh 12 | TbMetRS confirm 13 | Jurkat tox inactive | TbMetRS FP orth inactive
Cc1ccc(Nc2nc3ccccc3[nH]2)nc1	Tb MetRS inh 8.1 | TbMetRS confirm 26 | Jurkat tox inactive | TbMetRS FP orth inactive
c1ccc2[nH]c(CCCCc3nc4ccccc4[nH]3)nc2c1	Tb MetRS inh 6.4 | TbMetRS confirm 16 | Jurkat tox inactive | TbMetRS FP orth inactive
S=C(NCCSCc1ccc(Cl)c(Cl)c1)Nc1ccccc1	Tb MetRS inh 41 | TbMetRS confirm 57 | Jurkat tox inactive | TbMetRS FP orth 41
COc1ccc(CSCCNC(=S)Nc2ccccc2)cc1Cl	Tb MetRS inh 28 | TbMetRS confirm 41 | Jurkat tox inactive | TbMetRS FP orth 22
COc1ccccc1CN=C1Nc2ccccc2CS1	Tb MetRS inh 13 (no result: CAL PDZ FP-2) | TbMetRS confirm 32 | Jurkat tox inactive | TbMetRS FP orth inactive
O=C(O)CCc1ccc(-c2ccc(Br)cc2)n1-c1ccc(O)cc1	Tb MetRS inh 5.7 | TbMetRS confirm 16 | Jurkat tox inactive | TbMetRS FP orth inactive
O=C1NC[C@@H](CCCCN2C[C@H](Cc3ccc(O)cc3)N(CCc3ccccc3)C(=O)C2=O)N(CC2CCCCC2)C1=O	none (no result: CAL PDZ FP-1, DYRK1A inh, CDK5 inh, CAL PDZ FP-2, PvdQ inh)
COc1cc(/C=C2\SC(=S)N(CC(=O)O)C2=O)ccc1OC(=O)c1ccco1	none
Clc1ccc(CN2C3=NCCN3c3ccccc32)cc1Cl	Tb MetRS inh 7.4 (no result: CAL PDZ FP-1) | TbMetRS confirm 12 | Jurkat tox 16 | TbMetRS FP orth inactive

Source: PubChem
